From ChEMBL document CHEMBL1151747, “Orally bioavailable isothioureas block function of the chemokine receptor CXCR4 in vitro and in vivo” (J Med Chem, 2008)
Values belong to the molecule of their own block, whether it stands above or below them.

Columns and labels:
[1] = target: C-C chemokine receptor type 5 (Homo sapiens, UniProt P51681); experiment: Inhibition of CCR5
[2] = target: C-X-C chemokine receptor type 4 (Rattus norvegicus, UniProt O08565); experiment: Displacement of [125I]CXCL12 from CXCR4 in rat IR983F cells; format: cell-based
Sequence of C-X-C chemokine receptor type 4 (Rattus norvegicus, UniProt O08565) (O08565 whole entry): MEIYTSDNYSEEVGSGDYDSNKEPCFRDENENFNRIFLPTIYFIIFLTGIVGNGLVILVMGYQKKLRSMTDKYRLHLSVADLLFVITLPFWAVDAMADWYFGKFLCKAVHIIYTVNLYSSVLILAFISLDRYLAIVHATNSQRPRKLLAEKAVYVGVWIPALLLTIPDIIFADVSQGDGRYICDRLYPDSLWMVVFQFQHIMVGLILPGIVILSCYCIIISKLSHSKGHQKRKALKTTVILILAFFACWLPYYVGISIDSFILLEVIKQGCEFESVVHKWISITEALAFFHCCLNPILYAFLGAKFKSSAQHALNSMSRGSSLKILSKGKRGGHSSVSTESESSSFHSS
Outline: (§1)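 Scintillation proximity assay. Membranes come from CEM cells (human CXCR4) or IR983F cells (rat CXCR4), prepared by homogenization in 20 mM HEPES, 1 mM EDTA pH 7.4 and stored at -80 °C. Nonspecific binding is defined with 400 nM unlabeled CXCL12. Incubation is 2 h at room temperature with shaking, then scintillation counting.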

[3] = Partition coefficient, log P of the compound; format: physicochemical; settings: octanol/water
[4] = target: T1, C-X-C chemokine receptor type 2 (Homo sapiens, UniProt P25025); experiment: Inhibition of CXCR2
T1 sequence (P25025 whole entry): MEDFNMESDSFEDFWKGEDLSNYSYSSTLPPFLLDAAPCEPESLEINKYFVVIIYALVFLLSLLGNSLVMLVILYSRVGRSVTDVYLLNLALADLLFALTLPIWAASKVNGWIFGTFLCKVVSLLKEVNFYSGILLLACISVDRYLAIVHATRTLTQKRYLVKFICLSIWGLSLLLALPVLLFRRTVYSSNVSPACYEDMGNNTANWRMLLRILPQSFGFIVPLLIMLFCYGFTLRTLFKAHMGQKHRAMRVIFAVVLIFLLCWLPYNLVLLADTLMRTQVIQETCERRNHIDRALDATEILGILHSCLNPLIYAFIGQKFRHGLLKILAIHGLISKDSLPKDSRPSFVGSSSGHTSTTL

[5] = Oral bioavailability in Lewis rat at 10 mg/kg; format: ADME, organism-based; settings: in vivo
[6] = Half life in Lewis rat at 10 mg/kg, po; format: ADME, organism-based; parameters: dose 10 mg/kg, route oral; settings: in vivo
[7] = target: T2, C-X-C chemokine receptor type 4 (Homo sapiens, UniProt P61073); experiment: Activity at CXCR4 in human CEM cells assessed as inhibition of CXCL12-induced calcium mobilization; format: functional, cell-based, CCRF-CEM
T2 sequence (P61073 whole entry): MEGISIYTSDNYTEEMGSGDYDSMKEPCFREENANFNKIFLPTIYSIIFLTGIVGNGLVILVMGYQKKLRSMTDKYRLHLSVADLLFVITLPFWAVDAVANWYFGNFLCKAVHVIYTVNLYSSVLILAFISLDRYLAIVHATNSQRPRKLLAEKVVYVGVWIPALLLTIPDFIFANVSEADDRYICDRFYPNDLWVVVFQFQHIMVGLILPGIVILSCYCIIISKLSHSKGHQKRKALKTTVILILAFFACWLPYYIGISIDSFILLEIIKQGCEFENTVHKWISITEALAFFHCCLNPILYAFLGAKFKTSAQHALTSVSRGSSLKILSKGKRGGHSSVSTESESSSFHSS
Outline: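 CEM cells are loaded with 4 µM Fluo-4 for 1 h at 37 °C, washed, then preincubated with antagonist for 2 h. Wells are run in quadruplicate on FLIPR.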

[8] = Drug level in Lewis rat blood at 30 mg/kg/day administered through osmotic pump for 5 days; format: ADME, organism-based; settings: other: administered through osmotic pump, read-out: Drug uptake
Outline: (§2)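 Lewis rats (n = 3) receive 30 mg/kg·d via osmotic pumps for 5 days. Blood is sampled on day 5 and analyzed ex vivo.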

[9] = Solubility in pH 1.0 buffer; format: physicochemical
[10] = Tmax in Lewis rat at 10 mg/kg, po; format: ADME, organism-based; parameters: dose 10 mg/kg, route oral; settings: in vivo
[11] = tested on: Human immunodeficiency virus 1; experiment: Antiviral activity against X4-tropic HIV1 3B assessed as inhibition of viral attachment; format: functional, organism-based; settings: Human immunodeficiency virus 1, 3B
Cytochrome P450 1A2 = target: T3, Cytochrome P450 1A2 (Homo sapiens, UniProt P05177); experiment: Inhibition of CYP1A2; format: ADME
T3 sequence (P05177 whole entry): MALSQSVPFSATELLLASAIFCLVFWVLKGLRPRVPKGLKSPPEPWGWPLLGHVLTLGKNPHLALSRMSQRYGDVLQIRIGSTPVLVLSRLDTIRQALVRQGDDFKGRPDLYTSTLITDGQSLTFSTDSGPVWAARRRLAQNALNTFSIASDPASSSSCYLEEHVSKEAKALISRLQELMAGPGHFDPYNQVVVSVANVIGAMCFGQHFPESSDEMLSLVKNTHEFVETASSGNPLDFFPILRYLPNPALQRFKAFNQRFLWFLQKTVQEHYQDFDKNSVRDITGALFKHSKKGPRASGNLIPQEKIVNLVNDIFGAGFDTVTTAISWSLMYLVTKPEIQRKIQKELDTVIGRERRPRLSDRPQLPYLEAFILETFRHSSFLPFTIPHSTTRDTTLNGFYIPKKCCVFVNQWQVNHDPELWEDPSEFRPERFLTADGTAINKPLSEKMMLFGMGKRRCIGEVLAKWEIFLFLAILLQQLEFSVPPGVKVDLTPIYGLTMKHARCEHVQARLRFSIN

[12] = target: T4, C-C chemokine receptor type 9 (Homo sapiens, UniProt P51686); experiment: Inhibition of CCR9
T4 sequence (P51686 whole entry): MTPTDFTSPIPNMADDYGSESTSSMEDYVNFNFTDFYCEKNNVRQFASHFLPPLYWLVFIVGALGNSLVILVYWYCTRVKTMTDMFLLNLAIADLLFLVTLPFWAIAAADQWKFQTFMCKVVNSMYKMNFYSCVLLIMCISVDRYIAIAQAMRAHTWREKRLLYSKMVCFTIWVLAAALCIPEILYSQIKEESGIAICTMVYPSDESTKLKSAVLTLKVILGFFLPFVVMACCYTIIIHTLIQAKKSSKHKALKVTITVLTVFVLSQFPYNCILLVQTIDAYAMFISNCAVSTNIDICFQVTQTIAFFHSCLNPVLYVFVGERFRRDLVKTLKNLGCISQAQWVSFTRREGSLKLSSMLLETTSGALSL

Rattus norvegicus = experiment: Reduction in actin polymerization in Lewis rat blood at 30 mg/kg/day administered through osmotic pump for 5 days relative to control; format: functional; parameters: scale not given: the % may be the effect or the level left; outline: as §2
[13] = Fraction unbound in human serum; format: ADME, cell-free
[14] = target: T5, C-C chemokine receptor type 7 (Homo sapiens, UniProt P32248); experiment: Inhibition of CCR7
T5 sequence (P32248 whole entry): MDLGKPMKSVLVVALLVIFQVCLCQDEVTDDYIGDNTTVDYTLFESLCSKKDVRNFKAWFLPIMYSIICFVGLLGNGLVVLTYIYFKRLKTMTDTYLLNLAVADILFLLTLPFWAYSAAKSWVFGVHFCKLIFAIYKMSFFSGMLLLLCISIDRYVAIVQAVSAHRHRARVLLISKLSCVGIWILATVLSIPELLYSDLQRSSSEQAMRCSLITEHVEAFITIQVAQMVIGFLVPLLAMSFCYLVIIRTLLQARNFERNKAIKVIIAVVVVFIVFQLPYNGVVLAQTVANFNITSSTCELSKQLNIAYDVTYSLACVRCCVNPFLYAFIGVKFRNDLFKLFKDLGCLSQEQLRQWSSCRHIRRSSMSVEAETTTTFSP

Cytochrome P450 3A4 = Cytochrome P450 3A4 (Homo sapiens, UniProt P08684); experiment: Inhibition of CYP3A4; format: ADME
Sequence of Cytochrome P450 3A4 (P08684 whole entry): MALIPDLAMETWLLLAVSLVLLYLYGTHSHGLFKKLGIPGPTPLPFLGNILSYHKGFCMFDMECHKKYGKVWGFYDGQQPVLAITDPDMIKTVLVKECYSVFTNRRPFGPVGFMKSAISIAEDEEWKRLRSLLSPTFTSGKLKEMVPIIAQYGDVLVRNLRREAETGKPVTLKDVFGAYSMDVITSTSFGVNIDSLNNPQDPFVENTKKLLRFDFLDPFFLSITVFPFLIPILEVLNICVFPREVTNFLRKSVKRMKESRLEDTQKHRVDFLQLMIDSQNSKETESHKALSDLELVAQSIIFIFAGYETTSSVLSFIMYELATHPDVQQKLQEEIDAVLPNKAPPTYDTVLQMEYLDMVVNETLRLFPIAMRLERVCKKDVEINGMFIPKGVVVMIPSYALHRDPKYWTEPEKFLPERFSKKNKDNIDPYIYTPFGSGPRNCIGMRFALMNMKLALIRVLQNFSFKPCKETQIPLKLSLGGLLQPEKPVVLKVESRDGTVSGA

Blood [15] = experiment: Inhibition of CXCL12-induced actin polymerization in human whole blood; format: functional, tissue-based
Outline: (§3)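 EDTA whole blood (100 µL) is preincubated with inhibitor diluted in PBS for 10 min at room temperature. CXCL12 (100 nM final) is added for 25 s at ambient temperature. […] Neutrophil F-actin is read by flow cytometry.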

Cytochrome P450 2C9 = Cytochrome P450 2C9 (Homo sapiens, UniProt P11712); experiment: Inhibition of CYP2C9; format: ADME
Sequence of Cytochrome P450 2C9 (P11712 whole entry): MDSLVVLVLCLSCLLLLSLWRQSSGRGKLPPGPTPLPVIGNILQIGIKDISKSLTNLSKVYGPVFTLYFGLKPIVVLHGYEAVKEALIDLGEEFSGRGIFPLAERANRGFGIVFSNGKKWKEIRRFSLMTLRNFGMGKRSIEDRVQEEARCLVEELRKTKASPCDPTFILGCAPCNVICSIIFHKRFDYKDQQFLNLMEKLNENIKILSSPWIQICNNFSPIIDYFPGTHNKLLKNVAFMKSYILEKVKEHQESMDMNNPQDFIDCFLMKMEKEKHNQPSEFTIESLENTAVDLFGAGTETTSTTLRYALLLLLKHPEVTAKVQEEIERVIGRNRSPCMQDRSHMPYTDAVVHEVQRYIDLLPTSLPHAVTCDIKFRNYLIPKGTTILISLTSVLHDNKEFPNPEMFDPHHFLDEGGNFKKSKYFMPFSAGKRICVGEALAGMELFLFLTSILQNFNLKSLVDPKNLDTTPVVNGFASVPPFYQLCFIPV

Blood [16] = experiment: Inhibition of CXCL12-induced actin polymerization in rat whole blood; format: functional, tissue-based; outline: as §3
[17] = target: T6, C-C chemokine receptor type 4 (Homo sapiens, UniProt P51679); experiment: Inhibition of CCR4
T6 sequence (P51679 whole entry): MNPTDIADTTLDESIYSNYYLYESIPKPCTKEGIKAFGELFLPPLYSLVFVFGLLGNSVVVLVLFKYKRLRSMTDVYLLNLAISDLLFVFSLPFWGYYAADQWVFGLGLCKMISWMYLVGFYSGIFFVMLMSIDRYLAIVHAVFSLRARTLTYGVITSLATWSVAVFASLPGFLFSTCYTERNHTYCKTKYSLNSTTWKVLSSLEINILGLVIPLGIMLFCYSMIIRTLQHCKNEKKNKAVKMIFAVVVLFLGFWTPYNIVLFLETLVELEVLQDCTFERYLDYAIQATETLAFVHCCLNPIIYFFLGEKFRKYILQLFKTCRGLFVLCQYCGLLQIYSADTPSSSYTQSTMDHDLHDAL

[18] = Intrinsic clearance in human liver microsomes; format: ADME, Microsome
Outline: (§4)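 Compound is incubated with human or rat liver microsomes; intrinsic clearance is given in µL min-1 mg-1.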

[19] = target: T2, C-X-C chemokine receptor type 4; experiment: Displacement of [125I]CXCL12 from CXCR4 in human CEM cells; format: cell-based, CCRF-CEM; outline: as §1
[20] = Dissociation constant, pKa of the compound; format: physicochemical
[21] = Distribution coefficient, log D of the compound; format: physicochemical; settings: octanol/water
[22] = Solubility in pH 6.8 buffer; format: physicochemical
[23] = Intrinsic clearance in rat liver microsomes; format: ADME, Microsome; outline: as §4
[24] = Fraction unbound in rat serum; format: ADME, cell-free
Cytochrome P450 2C19 = Cytochrome P450 2C19 (Homo sapiens, UniProt P33261); experiment: Inhibition of CYP2C19; format: ADME
Sequence of Cytochrome P450 2C19 (P33261 whole entry): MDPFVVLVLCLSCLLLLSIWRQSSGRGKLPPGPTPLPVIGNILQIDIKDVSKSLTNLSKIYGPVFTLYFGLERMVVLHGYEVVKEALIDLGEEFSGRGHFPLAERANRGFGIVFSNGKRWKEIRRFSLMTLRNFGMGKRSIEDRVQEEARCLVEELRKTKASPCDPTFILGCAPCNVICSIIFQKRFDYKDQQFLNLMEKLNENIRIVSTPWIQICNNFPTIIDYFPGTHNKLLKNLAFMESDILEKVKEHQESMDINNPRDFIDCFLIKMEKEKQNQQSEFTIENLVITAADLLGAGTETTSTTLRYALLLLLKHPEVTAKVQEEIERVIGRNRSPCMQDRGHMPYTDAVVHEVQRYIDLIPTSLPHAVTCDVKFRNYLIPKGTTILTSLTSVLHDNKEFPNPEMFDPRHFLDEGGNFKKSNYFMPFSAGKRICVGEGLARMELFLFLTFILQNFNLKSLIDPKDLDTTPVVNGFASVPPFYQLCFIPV

Cytochrome P450 2D6 = Cytochrome P450 2D6 (Homo sapiens, UniProt P10635); experiment: Inhibition of CYP2D6; format: ADME
Sequence of Cytochrome P450 2D6 (P10635 whole entry): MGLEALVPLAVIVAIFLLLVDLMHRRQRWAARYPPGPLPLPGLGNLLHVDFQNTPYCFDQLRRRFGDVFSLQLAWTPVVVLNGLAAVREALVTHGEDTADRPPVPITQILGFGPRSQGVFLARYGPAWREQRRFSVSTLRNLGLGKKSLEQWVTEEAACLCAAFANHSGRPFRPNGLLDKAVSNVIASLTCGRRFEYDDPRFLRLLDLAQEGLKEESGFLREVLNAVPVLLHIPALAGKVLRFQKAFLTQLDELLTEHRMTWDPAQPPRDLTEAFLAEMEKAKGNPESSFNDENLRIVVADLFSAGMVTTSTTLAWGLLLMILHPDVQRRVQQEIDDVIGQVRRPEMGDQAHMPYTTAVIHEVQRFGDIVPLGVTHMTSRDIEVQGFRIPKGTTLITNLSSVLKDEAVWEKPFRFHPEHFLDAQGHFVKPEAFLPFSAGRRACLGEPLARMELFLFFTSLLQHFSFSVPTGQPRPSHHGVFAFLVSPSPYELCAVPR

Sequence of C-C chemokine receptor type 5 (P51681 whole entry): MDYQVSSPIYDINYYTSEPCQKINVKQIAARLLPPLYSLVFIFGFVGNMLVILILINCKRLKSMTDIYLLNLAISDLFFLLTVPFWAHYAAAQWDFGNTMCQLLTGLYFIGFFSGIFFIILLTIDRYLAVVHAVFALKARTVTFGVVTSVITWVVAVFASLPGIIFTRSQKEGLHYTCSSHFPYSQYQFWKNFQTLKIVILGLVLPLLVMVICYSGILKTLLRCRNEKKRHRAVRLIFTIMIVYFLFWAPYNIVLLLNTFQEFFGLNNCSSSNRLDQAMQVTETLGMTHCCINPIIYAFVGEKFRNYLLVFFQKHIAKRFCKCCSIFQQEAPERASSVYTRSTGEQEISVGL

IC50 [1]: > 3 µM
IC50 [2]: 0.055 µM
logP [3]: 3.5
IC50 [4]: > 3 µM
bioavailability [5]: 14%
half-life [6]: 7.2 h
IC50 [7]: 0.011 µM
concentration at 120 h [8]: 1000 nM
solubility [9]: > 5000 µg/mL
Tmax [10]: 0.5 h
IC50 [11]: 0.04 µM
IC90 [11]: 0.72 µM
IC50 (Cytochrome P450 1A2): > 10 µM
IC50 [12]: > 3 µM
fraction unbound [13]: 0.29
IC50 [14]: > 3 µM
IC50 (Cytochrome P450 3A4): 3.86 µM
IC50 (Blood [15]): 0.032 µM
IC50 (Cytochrome P450 2C9): > 10 µM
IC50 (Blood [16]): 0.086 µM
IC50 [17]: > 3 µM
microsomal CLint [18]: 51 µL/min/mg
IC50 [19]: 0.048 µM
pKa [20]: 7.7
logD [21]: -0.2
solubility [22]: > 5000 µg/mL
microsomal CLint [23]: 411 µL/min/mg
fraction unbound [24]: 0.54
IC50 (Cytochrome P450 2C19): > 10 µM
Compound: C1=C(CS/C(=N\C2CCCCC2)NC2CCCCC2)N2CCN=C2S1
Activity (Rattus norvegicus): >80%

IC50 [7]: 0.931 µM
IC50 [11]: > 100 µM
IC90 [11]: > 100 µM
IC50 [19]: 3.38 µM
Compound: CN(/C(=N/C1CCCCC1)SCC1=CSC2=NCCN12)C1CCCCC1

IC50 [7]: 0.493 µM
IC50 [19]: 3.83 µM
Compound: C1=C(CS/C(=N\C2CCCC2)NC2CCCC2)N2CCN=C2S1

IC50 [7]: 0.0053 µM
IC50 [19]: 0.027 µM
Compound: C1=C(CS/C(=N\C2CCCCCCC2)NC2CCCCCCC2)N2CCN=C2S1

IC50 [19]: > 10 µM
Compound: CC(C)/N=C(/NC(C)C)SCC1=CSC2=NCCN12

IC50 [7]: 0.008 µM
IC50 [19]: 0.028 µM
Compound: C1=C(CS/C(=N\C2CCCCC2)NC2CCCCCCC2)N2CCN=C2S1

IC50 [7]: 0.173 µM
IC50 [11]: 0.47 µM
IC90 [11]: > 100 µM
IC50 [19]: 0.372 µM
Compound: C1=C(CSC(=NC2CCCCC2)NC2CCCC2)N2CCN=C2S1

IC50 [7]: 5.27 µM
IC50 [19]: > 10 µM
Compound: C1=C(CS/C(=N\C2CCCCC2)Nc2ccccc2)N2CCN=C2S1

IC50 [7]: > 10 µM
IC50 [19]: > 10 µM
Compound: c1ccc(CS/C(=N\C2CCCCC2)NC2CCCCC2)cc1

IC50 [7]: 9.13 µM
IC50 [19]: > 10 µM
Compound: C/N=c1/scc(CS/C(=N\C2CCCCC2)NC2CCCCC2)n1C

IC50 [2]: 0.011 µM
logP [3]: 4.5
bioavailability [5]: 32%
half-life [6]: 7.6 h
solubility [9]: > 5000 µg/mL
Tmax [10]: 0.5 h
IC50 [11]: 0.007 µM
IC90 [11]: 0.1 µM
IC50 (Cytochrome P450 1A2): > 10 µM
fraction unbound [13]: 0.2
IC50 (Cytochrome P450 3A4): > 10 µM
IC50 (Cytochrome P450 2C9): > 10 µM
microsomal CLint [18]: 149 µL/min/mg
pKa [20]: 8
logD [21]: 1.2
solubility [22]: > 5000 µg/mL
microsomal CLint [23]: 342 µL/min/mg
fraction unbound [24]: 0.46
IC50 (Cytochrome P450 2C19): 5.2 µM
IC50 (Cytochrome P450 2D6): 0.4 µM
Compound: CC1(C)CN2C(CS/C(=N\C3CCCCC3)NC3CCCCC3)=CSC2=N1
